Test results from the EternaBench riboswitch data.

Test system: MS2 coat protein
Experiment: apparent Kd, MS2 coat protein; higher = weaker binding; RNA-MaP array; FMN 200 µM where present
Procedure, shortened: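 In 100 mM Tris-HCl pH 7.5, 80 mM KCl, 4 mM MgCl2, BSA, DTT, yeast tRNA and Tween-20, SNAP-549-labelled MS2 coat protein was titrated from 0.7 or 1.5 nM, doubling to 3 µM, over designs transcribed by stalled E. coli RNA polymerase on Illumina sequencing-chip clusters. This was done first without ligand, then with ligand held constant. After green signal was normalised to red-channel RNA signal and control-cluster median Fmax, the apparent Kd was taken as the median of filtered per-cluster binding-curve fits.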

[1] = designed as: OFF switch for flavin mononucleotide, no ligand
[2] = ligand present: flavin mononucleotide, designed as: OFF switch for flavin mononucleotide
[3] = designed as: ON switch for flavin mononucleotide, no ligand
[4] = ligand present: flavin mononucleotide, designed as: ON switch for flavin mononucleotide

Sequence	apparent Kd [1]	apparent Kd [2]	apparent Kd [3]	apparent Kd [4]
GGAUCGAGUGUGAGGAUAUACCUAUGGAAACAUAGGUAGAAGGCACAUGAGGAUCACCCAUGUCCUAACGGUCC	350 nM	514 nM		
ACAGAGGCUGACAUGAGGAUCACCCAUGUUAGAUUGUUAUGUCAGGAUAUUGUCUAGCAACUAGACAAGAAGGGACCCUCUGUG			39.2 nM	9.69 nM
CCCGACCUGAAGUCGAUACGGAGGAGAAGGCGCCUCCUGGGUCCACAUGAGGAUCACCCAUGUGGCGAGGAUAUCCUCAGUUUU	11.8 nM	73.7 nM		
CUUUCGUGAGGAUAUGUGGCUUAAAUCGUGAGAUCGAGGCUACAGAAGGCACAUGAGGAUCACCCAUGUUCCUC	36 nM	569 nM		
AAAUUGGUAGAGGAUAUCGGAUAGGAUUUACUGCGAGAAGGCUGCACAUGAGGAUCACCCAUGUUCUGUUGCGA	25.1 nM	26 nM		
CCUCAGUAAGGAUAUCAGCUUAAGGAGGUGGUAAAGAGAGCUGAGAAGGUACAUGAGGAUCACCCAUGUUAAAA	91.1 nM	227 nM		
AUAAAGUGAGGAUAUGUAAAAAUAACGAAAGUUAUAAAUAAACAGAAGGCACAUGAGGAUCACCCAUGUCCAAU	26.8 nM	43.1 nM		
AAAAAAAAAAGACAGGAUAUCCAAAAAAAAACAUGAGGAUCACCCAUGUAAAAAAAAAAAAAAUGGGAGAAGGGUCAAAAAAAAAA			63.2 nM	32.1 nM
CAUGCACAUGAGGAUCACCCAUGUCAGGAUAUCUAUCAUAGCAUCGAAAGAUGCGGGUAGAGAAGGGACAACCC	16.2 nM	16.4 nM		
UGAGCCUCGUGAGGAUAUACAUGAGGAUCACCCAUGUAAAUGGAAUAACGGAGGAAACUCCGAAUGUAGAAGGCACGAGGCUCA	81.3 nM	840 nM		
CUGAUGUGAGGAUAUCGGGCUACAGGCCUGCUGCUAGCAAACGAGAAGGCACAUGAGGAUCACCCAUGUGAUAG	15.9 nM	35.1 nM		
CGAGCCGGCACUGAGGAUAUUCAUAUUUAAACAUGAGGAUCACCCAUGUAGGCCAGAAGGCCUUGGGAGAAGGCAGGUCGGCUCC			379 nM	27.2 nM
ACACCGUCAGGAUAUUGGAAGACACCCAGGAGGGUGCCUUUCGAGAAGGGACAUGAGGAUCACCCAUGUGCAGU	27.9 nM	58.6 nM		
UGUGUGUGGCAGGAUAUUCCGGUCGUUGGUCGGGAAGAAGGGUCUACAUGAGGAUCACCCAUGUGACCGGUUGA	27 nM	27.5 nM		
ACUAGAUGAGGAUAUGCAUAUUUUCGUGUUCUUCUAGAUUAACAUGAGGAUCACCCAUGUAGAAGGCGUCAUUU	15.7 nM	18.4 nM		
AAUAAACUCACAGGAUAUAGCAUAGUCGGCGUGAACUUAAUGGCGACUAUGCUAGAAGGGUGACCACAUGAGGAUCACCCAUGU			710 nM	149 nM
GCGCAAACGCCAAAAGGCGAAAUUACAUGAGGAUCACCCAUGUAGGAUAUCGAUUGCUUUGCAGUCGAGAAGGACAUGAUGCGC	19.2 nM	23.9 nM		
AUAAUGUGAGGAUAUCAGUCGUACAGCUUCGGCUGUACGACUGAGAAGGCACAUGAGGAUCACCCAUGUGGUCA	499 nM	84.2 nM		
AAAAGACAUGAGGAUCACCCAUGUCAGGAUAUCUUCCGUAGGCCGAAUGGCUUCCGGUGGAGAAGGGACAUCGG	50.7 nM	104 nM		
GUAGCAUACCAAGGAUAUUCAGGGCUUGGAUAGACAUGAGGAUCACCCAUGUGGCGAAAGUCUAGGGAGAAGGUGGUAUGCUAC			16 nM	13.8 nM
GCGUAUAUAUGUUUUAUUUAACAGUCAGAAGGUGAUAAUACGACAUGAGGAUCACCCAUGUAAUUCAAGGAUAUGAUCUUACGC			117 nM	20.1 nM
AUUGGUGGUGUAGGAUAUAACAGCAGCUGUGGUACCGUGUGUUAAGGACAUGAGGAUCACCCAUGUUAGAAGGACACUGUCCAG	436 nM	75.8 nM		
AAGGCGGCUCAGGCCGAGUUUCGCAGAAGGGCACAUGAGGAUCACCCAUGUACCUGGUCUGAUGUGCAGGAUAUGUGAGUCAGC	5.6 nM	10.4 nM		
